From PubChem
Sampled rows, rich in hits. Any-hit rate of the full collection: about 2.4%.
bCat nuc transl: alters nuclear translocation of beta-catenin in HeLa cells; immunofluorescence imaging; nuclear translocation activity, % at 5 µM; 0.3% of 190,000 active; AID 1665;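 active means nuclear translocation activity above 50% at 5 µM, with a well cell count of 50 or more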;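 further: per-cell ratio of nuclear to cytoplasmic median beta-catenin stain intensity; plate controls were DMSO negative control for no effect and GSK-3 inhibitor IX positive control for full effect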
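Test system: HeLa cells, endogenous beta-catenin; Compound: single 5 µM dose plus 0.02–20 µM confirmation series; Times: compound exposure 24 h at 37°C; Signal: fluorescence imaging of beta-catenin antibody stain plus DAPI; Read-out: % activation, nuclear-to-cytoplasmic median beta-catenin signal ratio per cell.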
STAT1 inh: STAT1 signaling inhibition; NIH 3T3 STAT1-luciferase reporter, IFN-gamma, luminescence; inhibition, % at 5.5 µM; 0.35% of 200,000 active; AID 920;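 active means inhibition above a set limit, the mean inhibition across all tested compounds plus 3 SD, cut at about 34% in these data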;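 further: 0% = IFN-gamma with DMSO and 100% = IFN-gamma with 300 µM nifuroxazide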
STAT3 inh: STAT3 signaling inhibition | U3A cells, IL-6 STAT3-luciferase reporter, luminescence; host cell line lacks STAT1 | inhibition, % at 5.5 µM | 0.89% of 190,000 active;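 active means inhibition above the mean inhibition across all screened compounds plus 3 SD, cut at about 44% in these data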;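 further: 0% = DMSO only wells and 100% = 100 µM nifuroxazide control wells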
MT stabilizer: stabilizes microtubules in HeLa cells; 0.83% of 200,000 active; HeLa tubulin immunostaining HCS, 24 h; share of cells brighter than vehicle mean+2SD; % tubulin-high responders, % at 10 µM;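 active means plate Z-score above 3 for both tubulin-high and condensed-nucleus cell shares, with cell loss under 80%, at 10 µM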;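 further: anti alpha tubulin signal scored within the nucleus-defined area of each cell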
STAT3 activator: activators of IL-6 induced STAT3 signaling | U3A cells, IL-6 STAT3-luciferase reporter, luminescence; 100% = signal with IL-6 EC80 alone | activation (% of control), % at 5.6 µM | 0.91% of 190,000 active;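 active means activation above the screen-wide mean of compound activation plus 3 SD, cut at about 130% in these data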;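 further: 0% = background luminescence of wells with medium and substrate only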
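System – human U3A cells carrying STAT3-luciferase construct · Probe or stimulus – Interleukin-6, 33 ng/mL · Schedule – compound 1 h, then IL-6 6 h at 37 °C · Signal – luminescence from STAT3-driven luciferase reporter · Evaluation – percent of IL-6-only median luminescence · Benchmarks – IL-6-only high control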
Active calls of the source: *; . = no result shown.

SMILES | bCat nuc transl | STAT1 inh | STAT3 inh | MT stabilizer | STAT3 activator
Cc1cc(C(=O)OCC(=O)NCc2ccco2)c(C)n1-c1ccc(F)cc1 | 81.8* | -11.1 | -4.4 | 16.8* | 107.3
COc1ccc(NC2=CC(=O)CC(c3ccccc3)C2)c(OC)c1 (stereo unspecified) | 82.1* | -12.5 | 3.7 | 31.8* | 103.0
O=C1c2ccccc2C(=O)N1CCCCN(C(=O)c1cc([N+](=O)[O-])ccc1Cl)c1ccc(Cl)cc1 | -0.2 | -0.6 | -0.9 | 2.2 | 98.6
CO/N=C/C(=N\Nc1ccc(OC)cc1)C(=O)c1ccc(F)cc1 | 3.5 | 1.6 | -1.4 | 2.5 | 103.0
C=CCc1cccc2cc(C(=O)Nc3ccccc3C(=O)O)c(=O)oc12 | 1.4 | 71.8* | 6.0 | 3.9 | 99.6
COc1ccccc1/C=N/N1C(=O)C(CC(=O)Nc2ccc([N+](=O)[O-])cc2OC)SC1=Nc1cccc(C)c1C (stereo unspecified) | 0.0 | 1.2 | 8.3 | 18.9* | 94.7
CC(=O)OCC(=O)Nc1ccc([N+](=O)[O-])cc1Cl | -1.4 | -4.0 | 4.3 | 4.0 | 101.2
O=C1C=C(NCCN2CCOCC2)C(=O)c2cnccc21 | 6.1 | 53.1* | 82.9* | 22.9 | 28.2
Cc1cc(C)cc(OCC(=O)NCC2CCCO2)c1 (stereo unspecified) | 1.0 | 17.2 | 33.7 | 5.2 | 72.2
O=C(O)/C=C/c1ccc(S(=O)(=O)Nc2ccc(C(=O)NCC(=O)O)cc2)cc1 | -0.7 | 0.1 | -6.1 | 3.0 | 105.5
CCOC(=O)C1=C(C)N(C)C(=S)NC1c1ccc(Cl)cc1Cl (stereo unspecified) | -1.1 | 2.2 | 3.7 | 2.1 | 99.1
O=C(/C=C/Nc1ccc(Br)cc1F)c1ccco1 | 6.7 | 81.5* | 95.7* | 2.5 | 19.0
COc1ccccc1Nc1cc(N2CCOCC2)c2nonc2c1[N+](=O)[O-] | -1.1 | -1.0 | -6.0 | 16.4* | 109.1
CCc1nnc(NC(=O)C2CCCN(S(=O)(=O)c3ccc(OC)cc3)C2)s1 (stereo unspecified) | 0.8 | 7.0 | 4.5 | 2.1 | 101.1
Oc1ccccc1N=Cc1sc2ccccc2c1Cl | 2.9 | 11.3 | -48.2 | 3.6 | 135.0*
COc1ccc(C(=O)c2ccc(OC)c(N)c2)cc1N | . | -23.3 | -4.3 | 33.6* | 109.2
CN(CC(=O)Nc1ccccc1Br)Cc1nc2ccccc2c(=O)[nH]1 | -0.6 | -1.3 | 11.4 | 2.8 | 95.1
CCOc1cc(-c2cc(-c3ccc(C)cc3)nc(N)c2C#N)ccc1O | 68.7* | 1.9 | 5.3 | 49.0* | 96.5
Cc1ccc(SCC(=O)NC(=O)Nc2ccc3c(c2)OCCO3)c(C)c1 | 1.1 | 10.5 | -3.3 | 3.3 | 105.6
O=C(N/N=C/c1ccccc1)c1ccco1 | -0.2 | . | . | . | .
CCOC(=O)c1c(C)[nH]c(C(=O)N/N=C/c2ccc(Br)cc2)c1C | 121.3* | -1.7 | -35.7 | 7.6 | 128.5
O=C1c2ccccc2OC2(C=Cc3ccccc3O2)N1Cc1ccccc1 (stereo unspecified) | 48.4 | -2.5 | -1.5 | 42.2* | 101.3
CC1=CC(C)(C)N(S(=O)(=O)c2ccc(C)cc2)c2cc(C)ccc21 | . | -13.8 | -11.8 | 20.5* | 115.4
COc1ccc2c(c1)C(C)=CC(C)(C)N2S(=O)(=O)c1ccc(C)cc1 | 62.6* | -1.5 | -11.8 | 8.6 | 111.3
CCOC(=O)c1[nH]c(C)c(C(=O)c2ccc(C)cc2)c1C | . | -18.3 | 0.8 | 44.0* | 99.5
SMILES | bCat nuc transl | STAT1 inh | STAT3 inh | MT stabilizer | STAT3 activator
CC(=O)c1c(C)[nH]c(C(=O)OCc2ccccc2)c1C | 1.5 | -46.6 | 18.4 | 1.2 | 86.6
Cc1ccc(C(=O)Nc2nc3ccccc3n2CCN2CCCC2)cc1 | -1.5 | -44.7 | -61.1 | 2.4 | 157.3*
CC(=O)c1cn(CC(=O)Nc2ccc(C)cc2)c2ccccc12 | -2.1 | 13.6 | 57.1* | 3.4 | 51.4
CCOC(=O)CS(=O)(=O)c1nc(-c2ccccc2)cc(C(F)(F)F)n1 | 3.5 | 43.4* | 18.0 | 5.4 | 88.0
CCc1cc2c(N3CCN(c4ccccc4)CC3)ncnc2s1 | 2.0 | 7.1 | 46.1* | 2.0 | 67.2
Cc1[nH]c(=O)[nH]c(=O)c1N1CCOCC1 | -0.2 | . | . | . | .
Cc1cccc(N2CN(Cc3ccco3)CNC2=S)c1 | -0.9 | -2.1 | 6.3 | 3.2 | 94.9
COc1cccc(/C=C/C(=O)NCc2cn3cc(Cl)ccc3n2)c1OC | -1.2 | -12.7 | 0.7 | 1.9 | 100.5
O=C(/C=C\c1ccco1)Nc1nc(-c2ccc3ccccc3c2)cs1 | -1.1 | 0.9 | 3.1 | 4.5 | 93.3
CC(=O)c1c(C)[nH]c(C(=O)OCCCCN2C(=O)c3ccccc3C2=O)c1C | -1.9 | 33.1 | 86.5* | 1.4 | 31.8
C=CCOc1ccc(C2C(C#N)=C(N)N(Nc3ccccc3)C3=C2C(=O)CCC3)cc1OC (stereo unspecified) | 0.5 | 2.8 | 4.5 | 39.5* | 100.3
COc1ccc(C(=O)c2ccc(OC)cc2OC)cc1 | 55.7* | . | . | . | .
O=C(N/N=C\c1ccc(-c2ccccc2[N+](=O)[O-])o1)C1COc2cc3ccccc3cc2O1 (stereo unspecified) | 2.2 | 12.9 | -1.3 | 2.0 | 110.0
O=C(CCC1CCCN(C(=O)C2(c3ccccc3)CC2)C1)N1CCN(c2ccccn2)CC1 (stereo unspecified) | 0.5 | -0.8 | 7.3 | 2.6 | 96.8
COC(=O)/C(=C\c1cc(OC)c(OC)c(OC)c1)c1nc2ccccc2[nH]1 | 0.9 | 16.8 | 13.3 | 5.6 | 89.2
Cc1onc(-c2ccccc2)c1C(=O)Nc1nc2c(s1)CCCC2 | -0.5 | -12.1 | 4.1 | 18.5* | 99.1
COc1ccc(NC(=O)/C(C#N)=C/C=C/c2ccco2)cc1 | 43.2 | 14.8 | 4.3 | 23.6* | 95.8
CC(=O)N1CCc2cc(S(=O)(=O)NC(C(=O)Nc3ccc4c(c3)OCCO4)C(C)C)ccc21 (stereo unspecified) | . | 4.0 | 7.5 | 2.4 | 99.2
CN(C)c1ncnc2c1ncn2C1OC(CO)C(O)C1O (stereo unspecified) | 16.7 | 61.8* | 43.6* | 9.7 | 67.0
O=C(NCCCN1CCOCC1)c1cccc(S(=O)(=O)N2CCc3ccccc3C2)c1 | -2.0 | 0.8 | 11.2 | 63.0* | 97.0
Cc1onc(-c2ccccc2)c1C(=O)Nc1sc2c(c1C#N)CCC(C)C2 (stereo unspecified) | 0.5 | 6.1 | 9.0 | 27.2* | 94.4
Cc1ccsc1/C=N\NC(=O)c1n[nH]c2c1CCC2 | 26.6 | -23.5 | 37.8 | 25.1* | 66.8
Cc1ccnc(NC(=S)NC(=O)/C=C/c2ccco2)c1 | -1.5 | -47.1 | 0.8 | 21.0* | 104.6
Cc1nn(-c2ccc(F)cc2)c2nc(N)c(C#N)c(-c3cccs3)c12 | -1.2 | -1.5 | -7.7 | 2.6 | 110.1
CCOC(=O)c1cccc(NC(=O)Nc2ccc(OCC)cc2)c1 | -5.8 | 65.0* | 52.9* | 1.6 | 58.8
O=C1c2ccccc2S(=O)(=O)N1Cc1nc2ccccc2s1 | -2.4 | 51.9* | 61.4* | 3.6 | 49.5
COc1cccc(CN(C)C(=O)c2cc(COc3c(F)cccc3F)on2)c1 | 0.7 | 1.4 | 20.1 | 1.9 | 86.1
CCCCCC(=O)Nc1nc(C)c(-c2csc(Nc3cc(Cl)ccc3C)n2)s1 | 2.9 | 12.2 | -4.7 | 2.9 | 111.0
COc1ccc2c(c1)sc1nc(-c3ccccc3)cn12 | 0.4 | 70.7* | 106.0* | 3.2 | 14.9
CCOC(=O)c1[nH]c(C)c(C(=O)Nc2ccc(C)cc2C)c1C | 7.7 | -3.8 | 10.7 | 16.5* | 95.5
